Laboratory results as given in ChEMBL document CHEMBL1126115, “Synthesis of a homologous series of ketomethylene arginyl pseudodipeptides and application to low molecular weight hirudin-like thrombin inhibitors” (J Med Chem, 1992).
Starred links: 1 amine or outer side, 2 acyl side, 3 side chain; linkers in the order of their positions; H or OH if unused. Non-standard residues stand in square brackets, D forms with d. Residues, ends and D or L forms follow the SMILES beside them. X1 = NC(N)=NCCCC(N[*:1])C(=O)CCCCC(=O)[*:2]; X2 = O=C(C/C=C/CN[*:1])[*:2]

Test system: Rattus norvegicus
Assay: Antithrombotic effect compared to recombinant hirudin in the rat rretiovenous shunt model after intravenous administration
Type: functional
Outline: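 Urethane-anaesthetised rats on a temperature-controlled heating plate; right carotid artery and left jugular vein catheterised and joined by a 2-cm glass capillary (1 mm internal diameter) as thrombogenic surface. Compound or saline given intravenously 5 min before the shunt was opened. Patency followed by capillary temperature rise (thermocouple). ED15 is the dose giving a 15-min prolongation of shunt patency.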

Compound	ED15 [mg/kg]
CC[C@H](C)[C@H](NC(=O)[C@@H]1CCCN1C(=O)[C@H](CCC(=O)O)NC(=O)[C@H](Cc1ccccc1)NC(=O)[C@H](CC(=O)O)NC(=O)C/C=C/CNC(=O)C/C=C/CNC(=O)CCCCC(=O)[C@H](CCCN=C(N)N)NC(=O)[C@@H]1CCCN1C(=O)[C@@H](Cc1ccccc1)NC(C)=O)C(=O)N1CCC[C@H]1C(=O)N[C@@H](CC(C)C)C(=O)O	6.27

Target: Prothrombin (Homo sapiens, UniProt P00734)
Assay: Compound was evaluated for their ability to inhibit the alpha-thrombin-mediated hydrolysis of the fluorescent substrate Tos-Gly-Pro-Arg-Amc
Outline: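 Human α-thrombin (30 pM) added to start the reaction, 25 °C, 0.1 M Tris-HCl pH 7.8 with 0.1 M NaCl and 0.1% PEG 6000. […] Initial rates of Amc fluorescence read at ex 383/em 455 nm, calibrated against free 7-amino-4-methylcoumarin. Ki obtained by nonlinear fit to a competitive inhibition equation.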

Compound	Ki [nM]
CC[C@H](C)[C@H](NC(=O)[C@H](CCC(=O)O)NC(=O)[C@H](CCC(=O)O)NC(=O)[C@H](Cc1ccccc1)NC(=O)[C@H](CC(=O)O)NC(=O)CNC(=O)[C@H](CC(=O)O)NC(=O)[C@H](CC(N)=O)NC(=O)[C@H](Cc1c[nH]cn1)NC(=O)[C@H](CO)NC(=O)[C@H](CCC(N)=O)NC(=O)CC(=O)[C@H](CCCN=C(N)N)NC(=O)[C@@H]1CCCN1C(=O)[C@H](Cc1ccccc1)NC(C)=O)C(=O)N1CCC[C@H]1C(=O)N[C@@H](CCC(=O)O)C(=O)N[C@@H](CCC(=O)O)C(=O)N[C@@H](Cc1ccc(O)cc1)C(=O)N[C@@H](CC(C)C)C(=O)N[C@@H](CCC(N)=O)C(=O)O	3.8
CC[C@H](C)[C@H](NC(=O)[C@@H]1CCCN1C(=O)[C@H](CCC(=O)O)NC(=O)[C@H](Cc1ccccc1)NC(=O)[C@H](CC(=O)O)NC(=O)C/C=C/CNC(=O)C/C=C/CNC(=O)CCCCC(=O)C(CCCN=C(N)N)NC(=O)[C@@H]1CCCN1C(=O)[C@H](Cc1ccccc1)NC(C)=O)C(=O)N1CCC[C@H]1C(=O)N[C@@H](CC(C)C)C(=O)O (stereo partly drawn)	3.5
CC[C@H](C)[C@H](NC(=O)[C@@H]1CCCN1C(=O)[C@H](CCC(=O)O)NC(=O)[C@H](Cc1ccccc1)NC(=O)[C@H](CC(=O)O)NC(=O)C/C=C/CNC(=O)CCCCC(=O)[C@H](CCCN=C(N)N)NC(=O)[C@@H]1CCCN1C(=O)[C@H](Cc1ccccc1)NC(C)=O)C(=O)N1CCC[C@H]1C(=O)N[C@@H](CC(C)C)C(=O)O (HELM PEPTIDE1{[ac].F.P.[NC(N)=NCCC[C@H](N[*:1])C(=O)CCCCC(=O)[*:2]].[O=C(C/C=C/CN[*:1])[*:2]].D.F.E.P.I.P.L}$$$$V2.0)	300

Next, values leading:

Ki [nM]	Compound
0.56	CC[C@H](C)[C@H](NC(=O)[C@H](CCC(=O)O)NC(=O)[C@H](CCC(=O)O)NC(=O)[C@H](Cc1ccccc1)NC(=O)[C@H](CC(=O)O)NC(=O)CNC(=O)[C@H](CC(=O)O)NC(=O)[C@H](CC(N)=O)NC(=O)[C@H](Cc1c[nH]cn1)NC(=O)[C@H](CO)NC(=O)[C@H](CCC(N)=O)NC(=O)CCCC(=O)[C@H](CCCN=C(N)N)NC(=O)[C@@H]1CCCN1C(=O)[C@H](Cc1ccccc1)NC(C)=O)C(=O)N1CCC[C@H]1C(=O)N[C@@H](CCC(=O)O)C(=O)N[C@@H](CCC(=O)O)C(=O)N[C@@H](Cc1ccc(O)cc1)C(=O)N[C@@H](CC(C)C)C(=O)N[C@@H](CCC(N)=O)C(=O)O
0.14	CC[C@H](C)[C@H](NC(=O)[C@H](CCC(=O)O)NC(=O)[C@H](CCC(=O)O)NC(=O)[C@H](Cc1ccccc1)NC(=O)[C@H](CC(=O)O)NC(=O)CNC(=O)[C@H](CC(=O)O)NC(=O)[C@H](CC(N)=O)NC(=O)[C@H](Cc1c[nH]cn1)NC(=O)[C@H](CO)NC(=O)[C@H](CCC(N)=O)NC(=O)CCCCC(=O)[C@H](CCCN=C(N)N)NC(=O)[C@@H]1CCCN1C(=O)[C@H](Cc1ccccc1)NC(C)=O)C(=O)N1CCC[C@H]1C(=O)N[C@@H](CCC(=O)O)C(=O)N[C@@H](CCC(=O)O)C(=O)N[C@@H](Cc1ccc(O)cc1)C(=O)N[C@@H](CC(C)C)C(=O)N[C@@H](CCC(N)=O)C(=O)O
3.2	CC[C@H](C)[C@H](NC(=O)[C@@H]1CCCN1C(=O)[C@H](CCC(=O)O)NC(=O)[C@H](Cc1ccccc1)NC(=O)[C@H](CC(=O)O)NC(=O)C/C=C/CNC(=O)C/C=C/CNC(=O)C/C=C/CNC(=O)CCCCC(=O)C(CCCN=C(N)N)NC(=O)[C@@H]1CCCN1C(=O)[C@H](Cc1ccccc1)NC(C)=O)C(=O)N1CCC[C@H]1C(=O)N[C@@H](CC(C)C)C(=O)O (stereo partly drawn) (Ac-FP[X1][X2][X2][X2]DFEPIPL-OH)
2.8	CC[C@H](C)[C@H](NC(=O)[C@@H]1CCCN1C(=O)[C@H](CCC(=O)O)NC(=O)C(Cc1ccccc1)NC(=O)[C@H](CC(=O)O)NC(=O)CNC(=O)[C@H](CC(=O)O)NC(=O)[C@H](CC(N)=O)NC(=O)[C@H](Cc1cnc[nH]1)NC(=O)[C@H](CO)NC(=O)[C@H](CCC(N)=O)NC(=O)[C@@H]1CCCN1C(=O)[C@H](CCCNC(=N)N)N(C)C(=O)[C@@H]1CCCN1C(=O)C(Cc1ccccc1)NC(C)=O)C(=O)N1CCC[C@H]1C(=O)N[C@@H](CC(C)C)C(=O)O (stereo in doubt)
